The list is not random: actives were taken first. Their share in the collection is about 1.4%.
STK33 inh = inhibitors of purified STK33 kinase, primary screen, biochemical, ADP-Glo luminescence, homogeneous, cell-free | inhibition, % at 10 µM | MBP phosphorylation | 320,000 tested, 0.073% active;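 active = inhibition at or above 25%, using the most active replicate where run in duplicate; inactive = inhibition below 25%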
Env fusion inh = inhibitors of HIV-1 Env-driven cell-cell fusion, primary screen, HeLa-JRFL effector, CEM21 target cells, luciferase | 360,000 tested, 1.1% active | inhibition, % at 12.3 µM;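 active = mean replicate inhibition score of at least 50 and every replicate individually at or above 50; inconclusive = only one of the two criteria met; inactive = mean below 50 and not all replicates reaching 50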
CDK5 p35 inh = inhibitors of human CDK5/p35 kinase, primary screen, biochemical, single concentration; Recombinant CDK5/p35, ADP-Glo luminescence, 60 min; inhibition, % at 10 µM; 330,000 tested, 0.01% active; AID 488839, 2010;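 active = highest replicate inhibition of at least 50% and at least 75% of replicates reaching 50%; inconclusive = only one of the two criteria met; inactive = both criteria failed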
Target sequence (Q00535 whole entry, looked up): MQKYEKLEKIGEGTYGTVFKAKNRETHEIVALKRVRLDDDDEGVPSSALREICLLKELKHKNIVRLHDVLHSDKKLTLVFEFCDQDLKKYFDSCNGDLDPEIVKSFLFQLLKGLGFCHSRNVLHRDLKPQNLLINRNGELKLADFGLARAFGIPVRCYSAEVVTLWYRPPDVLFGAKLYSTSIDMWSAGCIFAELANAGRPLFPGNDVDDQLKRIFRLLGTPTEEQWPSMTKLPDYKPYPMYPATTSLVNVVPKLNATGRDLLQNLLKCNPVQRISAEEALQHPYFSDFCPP
Target sequence (Q15078 whole entry, looked up): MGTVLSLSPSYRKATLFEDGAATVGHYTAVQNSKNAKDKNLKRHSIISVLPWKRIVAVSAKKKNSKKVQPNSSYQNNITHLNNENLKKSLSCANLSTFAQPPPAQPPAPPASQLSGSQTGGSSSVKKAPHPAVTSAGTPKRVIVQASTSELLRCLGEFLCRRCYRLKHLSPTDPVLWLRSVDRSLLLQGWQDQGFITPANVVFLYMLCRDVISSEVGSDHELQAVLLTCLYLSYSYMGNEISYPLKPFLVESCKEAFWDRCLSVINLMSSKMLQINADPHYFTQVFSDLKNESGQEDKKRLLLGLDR
GSK3beta inhib = human GSK3beta kinase inhibitors, primary screen, biochemical, cell-free homogeneous, HTS. Glycogen synthase kinase-3 beta (Homo sapiens), P49841. GST-GSK3beta kinase, ADP-Glo luminescence, 60 min; stronger effect = lower value. activity score (negative = inhibition), % at 10 µM. 300,000 tested, 0.038% active. AID 2097, 2009;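 active = more than half of replicate wells score below -50%, meaning over 50% inhibition versus plate controls; inconclusive = some replicates but at most half score below -50%; inactive = no replicate scores below -50%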
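Test system: GST-fused GSK3beta enzyme, cell-free | Quantity: 1.6 ng GST-GSK3beta enzyme per well | Reagent: 25 µM ATP with peptide substrate | Schedule: 60 min enzyme reaction, room temperature | Signal: Luminescent ADP-Glo measurement of ADP formed | Read-out basis: Score relative to plate controls | Control set: DMSO and 20 µM GW8510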
INS-1E GSIS act = GLuc luminescence reporter in INS-1E cells, primary screen for activators of glucose-dependent secretion of insulin | INS-1E GLuc reporter insulin secretion, 2-3 h | activation, % at 16.6 µM | 370,000 tested, 0.61% active | AID 743287, 2014;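 active = lowest replicate activation of at least 40%, so every replicate reaches that level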
GSK3A inh = blockers of GSK3A enzyme activity – biochemical, luminescence, cell-free homogeneous, HTS, primary screen. 320,000 tested, 0.1% active. inhibition, % at 10 µM. AID 2650, 2010. GSK-3 alpha kinase, ADP-Glo luminescence, 60 min. Glycogen synthase kinase-3 alpha (Homo sapiens), P49840;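 active = more than half of replicates show inhibition above 20%; inconclusive = some but at most half of replicates above 20% inhibition; inactive = no replicate shows inhibition above 20%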;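 also: GST-tagged GSK-3 alpha with peptide substrate and 25 µM ATP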
Each line names hits and unclear results; the compound was inactive in the other large screens; [ ] = remark or other dose.

O=C(N/N=C/c1ccncc1)c1cccc([N+](=O)[O-])c1	none (no result: CDK5 p35 inh)
CO[C@@H]1CN(C)C(=O)c2cc(NS(C)(=O)=O)ccc2OC[C@H](C)N(CCC(F)(F)F)C[C@H]1C	none (no result: STK33 inh, Env fusion inh, CDK5 p35 inh, GSK3beta inhib, GSK3A inh)
Cc1c(Cc2ccccc2)sc(NC(=O)Cc2ccccc2)c1C(N)=O	none (no result: Env fusion inh)
C[C@@H]1CN([C@H](C)CO)C(=O)c2cc(NC(=O)Cc3ccccc3)ccc2O[C@@H](C)CCCCO[C@@H]1CN(C)Cc1ccc(C(F)(F)F)cc1	Env fusion inh 65[16.7 µM] (no result: STK33 inh, CDK5 p35 inh, GSK3beta inhib, GSK3A inh)
COc1ccc(C2=Nn3c(nnc3-c3ccccc3F)SC2)cc1OCC1CC1	INS-1E GSIS act 79 (no result: GSK3beta inhib)
O=C1CCCCCN1C(=O)c1ccccc1	none (no result: STK33 inh, Env fusion inh, GSK3beta inhib, INS-1E GSIS act, GSK3A inh)
CO[C@@H]1CN(C)C(=O)c2cc(NS(=O)(=O)c3ccccc3)ccc2OC[C@@H](C)N(C(=O)NC(C)C)C[C@H]1C	none (no result: STK33 inh, CDK5 p35 inh, GSK3beta inhib, GSK3A inh)
C[C@H]1CCCCO[C@H](CN(C)C(=O)c2ccccc2)[C@@H](C)CN([C@@H](C)CO)C(=O)c2cc(NC(=O)Nc3ccccc3)ccc2O1	none (no result: STK33 inh, CDK5 p35 inh, GSK3beta inhib, GSK3A inh)
CC(C)(C)c1ccc(Cn2nnc3c(=O)[nH]c(C4CCN(C(=O)Cc5cccs5)CC4)nc32)cc1	Env fusion inh 72.3 (no result: INS-1E GSIS act)
COc1ccccc1S(=O)(=O)N[C@@H]1CC[C@@H](CCNC(=O)C2CCOCC2)O[C@H]1CO	none (no result: STK33 inh, Env fusion inh, CDK5 p35 inh, GSK3beta inhib, GSK3A inh)
CCOc1ccc2nc(NCCNC(=S)NCCCN(C)C)c(C#N)cc2c1	none
CCSc1nnc(-c2cccnc2)n1-c1ccc(C)c(Cl)c1	INS-1E GSIS act 64 (no result: Env fusion inh, GSK3beta inhib)
COc1ccc(CCN2C(=O)c3[nH]nc(-c4ccccc4O)c3C2c2cccc(O)c2)cc1OC (configuration not stated)	Env fusion inh 75.5
COc1ccc(NC(=O)Nc2ccc3c(c2)C(=O)N([C@@H](C)CO)C[C@H](C)[C@H](CN(C)CC2CCCCC2)OCCCC[C@H](C)O3)cc1	Env fusion inh 55[16.7 µM] (no result: STK33 inh, CDK5 p35 inh, GSK3beta inhib, GSK3A inh)
CCCc1nc2sc3c(SCC(=O)NCc4ccco4)ncnc3c2c2c1CCC2	INS-1E GSIS act 61.1
COc1ccc(NC(=O)CSc2nc3ccsc3c(=O)n2CCC(=O)O)cc1	Env fusion inh 60.1 (no result: STK33 inh, CDK5 p35 inh, GSK3beta inhib, GSK3A inh)
c1csc(C2=Nn3c(nnc3-c3ccncc3)SC2)c1	GSK3A inh 87 (no result: Env fusion inh, INS-1E GSIS act)
Cc1cc(C(=O)CN2C(=O)c3ccccc3S2(=O)=O)c(C)n1C(C)C	Env fusion inh 91.3 (no result: GSK3beta inhib)
Cc1ccc(-c2nc(C#N)c(NCC3CCCO3)o2)cc1 (configuration not stated)	INS-1E GSIS act 40
O=C(Nc1ccccc1)Nc1ccncc1	none
Cc1cc(C)nc(Nc2cccc(Cl)c2)n1	none
COCC(=O)N1CC[C@@H]2[C@@H](CO)N(C)c3ccc(-c4cccc(OC)c4)cc3[C@@H]21	none (no result: STK33 inh, Env fusion inh, CDK5 p35 inh, GSK3beta inhib, GSK3A inh)
N#C[C@@H]1[C@H](c2ccc(-c3cccc(F)c3)cc2)[C@H](CO)N1C(=O)c1cccnc1	Env fusion inh 66.5[16.7 µM] (no result: STK33 inh, CDK5 p35 inh, GSK3beta inhib, GSK3A inh)
CO[C@H]1CN(C)C(=O)c2cc(NC(=O)NC3CCCC3)ccc2OC[C@@H](C)NC[C@H]1C	none (no result: STK33 inh, Env fusion inh, CDK5 p35 inh, GSK3beta inhib, GSK3A inh)
CCn1c(=NC(=O)CS(=O)(=O)c2ccccc2)sc2cccc(OC)c21	Env fusion inh 57
COc1cc(-c2cc(C(=O)Nc3ccc(O)cc3)c3ccccc3n2)cc(OC)c1OC	none
CC(C)NC(=O)N[C@@H]1CC[C@H](CCNC(=O)C2CCOCC2)O[C@@H]1CO	none (no result: STK33 inh, CDK5 p35 inh, GSK3beta inhib, GSK3A inh)
